ChEMBL document CHEMBL1770055, “Regioselective one pot synthesis of 3,3'-diindolylethylene derivatives and study of their cytotoxic activity” (Bioorg Med Chem Lett, 2011)

Legend:
U-937 [1] = assay: Cytotoxicity against human U937 cells assessed as cell growth inhibition after 48 hrs by MTS-PMS assay; type: functional, cell-based; conditions: U-937, 48 h
In short: (§1)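 Cells seeded at 5 × 10^4 per 200 µl and exposed to compounds at 0–100 µM, in triplicate, for 48 h at 37 °C, 5% CO2. MTS (2.0 mg/ml) and PMS (0.92 mg/ml) were mixed 10:1 and added, followed by 3 h at 37 °C. Absorbance (formazan) was read at 490 nm. Viability is expressed as % of untreated. IC50 was obtained by graphic extrapolation.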

K562 = assay: Cytotoxicity against human K562 cells assessed as cell growth inhibition after 48 hrs by MTS-PMS assay; type: functional, cell-based; conditions: K562, 48 h; in short: as §1
U-937 [2] = assay: Induction of apoptosis in human U937 cells assessed as apoptotic cells at 13.06 uM after 8 hrs using annexin V/propidium iodide staining by flow cytometry (reference value: 2.42%); type: functional
U-937 [3] = assay: Induction of apoptosis in human U937 cells assessed as late apoptotic cells at 13.06 uM after 8 hrs using annexin V/propidium iodide staining by flow cytometry (reference value: 5.83%); type: functional
U-937 [4] = assay: Induction of apoptosis in human U937 cells assessed as pre-necrotic cells at 13.06 uM after 8 hrs using annexin V/propidium iodide staining by flow cytometry (reference value: 0.30%); type: functional

| SMILES | IC50 (U-937 [1]) | IC50 (K562) | Activity (U-937 [2]) | Activity (U-937 [3]) | Activity (U-937 [4]) |
| --- | --- | --- | --- | --- | --- |
| C=C(c1c(-c2cccc(Br)c2)[nH]c2ccccc12)c1c(-c2cccc(Br)c2)[nH]c2ccccc12 | > 100 µM | > 100 µM | – | – | – |
| C=C(c1c(-c2ccccc2)[nH]c2ccccc12)c1c(-c2ccccc2)[nH]c2ccccc12 | > 100 µM | > 100 µM | – | – | – |
| ClC=C(c1c(-c2ccccc2)[nH]c2ccccc12)c1c(-c2ccccc2)[nH]c2ccccc12 | 13.1 µM | 18.2 µM | 41% | 11.68% | 1.3% |
| C=C(c1c(-c2cccc(Cl)c2)[nH]c2ccccc12)c1c(-c2cccc(Cl)c2)[nH]c2ccccc12 | 46.9 µM | 40.3 µM | – | – | – |
| C=C(c1c(-c2ccc(Cl)cc2Cl)[nH]c2ccccc12)c1c(-c2ccc(Cl)cc2Cl)[nH]c2ccccc12 | > 100 µM | > 100 µM | – | – | – |
| C=C(c1c(-c2ccccc2OC)[nH]c2ccccc12)c1c(-c2ccccc2OC)[nH]c2ccccc12 | 71.6 µM | 92.6 µM | – | – | – |
| C=C(c1c(-c2ccc(OC)c(OC)c2)[nH]c2ccccc12)c1c(-c2ccc(OC)c(OC)c2)[nH]c2ccccc12 | > 100 µM | > 100 µM | – | – | – |
